Measurements gathered from unrelated publications.

With `Cc1cc(C)nc(Nc2ncc(C(=O)NCCc3c(C)[nH]c4ccccc34)cn2)c1` the half-life was 3.8 min (metabolic stability; rat, liver microsomes; 1 µM).
With `O=C(NC1CCCCC1)Oc1ccc(-c2ccccc2)cc1` the half-life was 19 min (metabolic stability; male Wistar rat, liver S9; 1 µM, pH 7.4).
With `CCC[C@@](N)(CO)CCc1ccc(OCCCCCC(C)C)cc1` the AUC(0-t) was 0.714 µM·h (mouse, plasma; intravenous, 5 mg/kg).
`O=C(NC1CCCCC1)Oc1ccc2ccccc2c1` has a half-life of 5 min (metabolic stability; male Wistar rat, liver S9; 1 µM, pH 7.4).
`C[C@]12CC[C@H](n3ccnc3)CC1=CC[C@@H]1[C@@H]2CC[C@]2(C)C(n3cnc4ccccc43)=CC[C@@H]12.Cl` has an AUC(0-t) of 2040 ng·h/mL (male CD-1 mouse, plasma; intravenous, 1 mg/kg).
The half-life of `Cc1cc(-c2nsc(=O)o2)c(S(C)(=O)=O)s1` is reported as 13.5 min (chemical stability; culture medium).
The bioavailability of `NS(=O)(=O)c1ccc(Cc2c(-c3cccc(-c4ccccc4)c3)nn(-c3nc(C(=O)O)cs3)c2C2CC2)cc1` is reported as about 50% (male CD-1 mouse, plasma; oral, 50 mg/kg).
`CCN(CC)CCCC[C@H](NC(=O)[C@H](CC(C)C)NC(=O)[C@H](C)NC(=O)[C@H](Cc1ccccc1)NC(=O)c1ccc(C(C)(C)C)cc1)C(=O)N[C@@H](CO)C(=O)OC` gave a bioavailability of 25% (male Swiss mouse, plasma; intraperitoneal, 10 mg/kg).
`CSc1sc(C)cc1-c1nsc(=O)o1` has a half-life of 110 min (chemical stability; culture medium).
With `O=C(Nc1nccs1)C(c1cc(F)ccc1O)N1Cc2ccc(-c3ccc(N4CCNCC4)cc3)cc2C1=O` (centres unmarked) the bioavailability was 3% (mouse, plasma; oral, 20 mg/kg).
`COc1ncccc1-c1cnn2ccc(N3CCN(C(=O)OC(C)C)CC3)nc12` gave a bioavailability of about 100% (mouse, plasma; oral, 10 mg/kg).
